In ChEMBL document CHEMBL2417539, “1-substituted (Dibenzo[b,d]thiophen-4-yl)-2-morpholino-4H-chromen-4-ones endowed with dual DNA-PK/PI3-K inhibitory activity” (J Med Chem, 2013):

What was measured:
HeLa [1] = assay: Antiproliferative activity against human HeLa cells assessed as cell survival ratio at 0.1 uM treated 1 hr before 2Gy ionizing radiation measured after 6 to 8 days by DMR clonogenic assay; format: functional
Outline: (§1)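 HeLa cells seeded in 6-well dishes, incubated overnight at 37 °C/5% CO2, pre-treated 1 h with vehicle or inhibitor (0.1 or 0.5 μM), then given 2 Gy X-ray IR and held overnight. Medium then replaced without compound and culture continued 6-8 days. Colonies Giemsa-stained and counted automatically. DMR = % survival (vehicle, 2 Gy) / % survival (compound, 2 Gy).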

HeLa [2] = assay: Antiproliferative activity against human HeLa cells assessed as cell survival ratio at 0.5 uM treated 1 hr before 2Gy ionizing radiation measured after 6 to 8 days by DMR clonogenic assay; format: functional; outline: as §1
[3] = target: DNA-dependent protein kinase catalytic subunit (Homo sapiens, UniProt P78527); assay: Inhibition of human DNA-PK using GST-tagged p53N66 as substrate after 1 hr by ELISA-based chemiluminiscence assay
Chain of DNA-dependent protein kinase catalytic subunit (P78527 whole entry): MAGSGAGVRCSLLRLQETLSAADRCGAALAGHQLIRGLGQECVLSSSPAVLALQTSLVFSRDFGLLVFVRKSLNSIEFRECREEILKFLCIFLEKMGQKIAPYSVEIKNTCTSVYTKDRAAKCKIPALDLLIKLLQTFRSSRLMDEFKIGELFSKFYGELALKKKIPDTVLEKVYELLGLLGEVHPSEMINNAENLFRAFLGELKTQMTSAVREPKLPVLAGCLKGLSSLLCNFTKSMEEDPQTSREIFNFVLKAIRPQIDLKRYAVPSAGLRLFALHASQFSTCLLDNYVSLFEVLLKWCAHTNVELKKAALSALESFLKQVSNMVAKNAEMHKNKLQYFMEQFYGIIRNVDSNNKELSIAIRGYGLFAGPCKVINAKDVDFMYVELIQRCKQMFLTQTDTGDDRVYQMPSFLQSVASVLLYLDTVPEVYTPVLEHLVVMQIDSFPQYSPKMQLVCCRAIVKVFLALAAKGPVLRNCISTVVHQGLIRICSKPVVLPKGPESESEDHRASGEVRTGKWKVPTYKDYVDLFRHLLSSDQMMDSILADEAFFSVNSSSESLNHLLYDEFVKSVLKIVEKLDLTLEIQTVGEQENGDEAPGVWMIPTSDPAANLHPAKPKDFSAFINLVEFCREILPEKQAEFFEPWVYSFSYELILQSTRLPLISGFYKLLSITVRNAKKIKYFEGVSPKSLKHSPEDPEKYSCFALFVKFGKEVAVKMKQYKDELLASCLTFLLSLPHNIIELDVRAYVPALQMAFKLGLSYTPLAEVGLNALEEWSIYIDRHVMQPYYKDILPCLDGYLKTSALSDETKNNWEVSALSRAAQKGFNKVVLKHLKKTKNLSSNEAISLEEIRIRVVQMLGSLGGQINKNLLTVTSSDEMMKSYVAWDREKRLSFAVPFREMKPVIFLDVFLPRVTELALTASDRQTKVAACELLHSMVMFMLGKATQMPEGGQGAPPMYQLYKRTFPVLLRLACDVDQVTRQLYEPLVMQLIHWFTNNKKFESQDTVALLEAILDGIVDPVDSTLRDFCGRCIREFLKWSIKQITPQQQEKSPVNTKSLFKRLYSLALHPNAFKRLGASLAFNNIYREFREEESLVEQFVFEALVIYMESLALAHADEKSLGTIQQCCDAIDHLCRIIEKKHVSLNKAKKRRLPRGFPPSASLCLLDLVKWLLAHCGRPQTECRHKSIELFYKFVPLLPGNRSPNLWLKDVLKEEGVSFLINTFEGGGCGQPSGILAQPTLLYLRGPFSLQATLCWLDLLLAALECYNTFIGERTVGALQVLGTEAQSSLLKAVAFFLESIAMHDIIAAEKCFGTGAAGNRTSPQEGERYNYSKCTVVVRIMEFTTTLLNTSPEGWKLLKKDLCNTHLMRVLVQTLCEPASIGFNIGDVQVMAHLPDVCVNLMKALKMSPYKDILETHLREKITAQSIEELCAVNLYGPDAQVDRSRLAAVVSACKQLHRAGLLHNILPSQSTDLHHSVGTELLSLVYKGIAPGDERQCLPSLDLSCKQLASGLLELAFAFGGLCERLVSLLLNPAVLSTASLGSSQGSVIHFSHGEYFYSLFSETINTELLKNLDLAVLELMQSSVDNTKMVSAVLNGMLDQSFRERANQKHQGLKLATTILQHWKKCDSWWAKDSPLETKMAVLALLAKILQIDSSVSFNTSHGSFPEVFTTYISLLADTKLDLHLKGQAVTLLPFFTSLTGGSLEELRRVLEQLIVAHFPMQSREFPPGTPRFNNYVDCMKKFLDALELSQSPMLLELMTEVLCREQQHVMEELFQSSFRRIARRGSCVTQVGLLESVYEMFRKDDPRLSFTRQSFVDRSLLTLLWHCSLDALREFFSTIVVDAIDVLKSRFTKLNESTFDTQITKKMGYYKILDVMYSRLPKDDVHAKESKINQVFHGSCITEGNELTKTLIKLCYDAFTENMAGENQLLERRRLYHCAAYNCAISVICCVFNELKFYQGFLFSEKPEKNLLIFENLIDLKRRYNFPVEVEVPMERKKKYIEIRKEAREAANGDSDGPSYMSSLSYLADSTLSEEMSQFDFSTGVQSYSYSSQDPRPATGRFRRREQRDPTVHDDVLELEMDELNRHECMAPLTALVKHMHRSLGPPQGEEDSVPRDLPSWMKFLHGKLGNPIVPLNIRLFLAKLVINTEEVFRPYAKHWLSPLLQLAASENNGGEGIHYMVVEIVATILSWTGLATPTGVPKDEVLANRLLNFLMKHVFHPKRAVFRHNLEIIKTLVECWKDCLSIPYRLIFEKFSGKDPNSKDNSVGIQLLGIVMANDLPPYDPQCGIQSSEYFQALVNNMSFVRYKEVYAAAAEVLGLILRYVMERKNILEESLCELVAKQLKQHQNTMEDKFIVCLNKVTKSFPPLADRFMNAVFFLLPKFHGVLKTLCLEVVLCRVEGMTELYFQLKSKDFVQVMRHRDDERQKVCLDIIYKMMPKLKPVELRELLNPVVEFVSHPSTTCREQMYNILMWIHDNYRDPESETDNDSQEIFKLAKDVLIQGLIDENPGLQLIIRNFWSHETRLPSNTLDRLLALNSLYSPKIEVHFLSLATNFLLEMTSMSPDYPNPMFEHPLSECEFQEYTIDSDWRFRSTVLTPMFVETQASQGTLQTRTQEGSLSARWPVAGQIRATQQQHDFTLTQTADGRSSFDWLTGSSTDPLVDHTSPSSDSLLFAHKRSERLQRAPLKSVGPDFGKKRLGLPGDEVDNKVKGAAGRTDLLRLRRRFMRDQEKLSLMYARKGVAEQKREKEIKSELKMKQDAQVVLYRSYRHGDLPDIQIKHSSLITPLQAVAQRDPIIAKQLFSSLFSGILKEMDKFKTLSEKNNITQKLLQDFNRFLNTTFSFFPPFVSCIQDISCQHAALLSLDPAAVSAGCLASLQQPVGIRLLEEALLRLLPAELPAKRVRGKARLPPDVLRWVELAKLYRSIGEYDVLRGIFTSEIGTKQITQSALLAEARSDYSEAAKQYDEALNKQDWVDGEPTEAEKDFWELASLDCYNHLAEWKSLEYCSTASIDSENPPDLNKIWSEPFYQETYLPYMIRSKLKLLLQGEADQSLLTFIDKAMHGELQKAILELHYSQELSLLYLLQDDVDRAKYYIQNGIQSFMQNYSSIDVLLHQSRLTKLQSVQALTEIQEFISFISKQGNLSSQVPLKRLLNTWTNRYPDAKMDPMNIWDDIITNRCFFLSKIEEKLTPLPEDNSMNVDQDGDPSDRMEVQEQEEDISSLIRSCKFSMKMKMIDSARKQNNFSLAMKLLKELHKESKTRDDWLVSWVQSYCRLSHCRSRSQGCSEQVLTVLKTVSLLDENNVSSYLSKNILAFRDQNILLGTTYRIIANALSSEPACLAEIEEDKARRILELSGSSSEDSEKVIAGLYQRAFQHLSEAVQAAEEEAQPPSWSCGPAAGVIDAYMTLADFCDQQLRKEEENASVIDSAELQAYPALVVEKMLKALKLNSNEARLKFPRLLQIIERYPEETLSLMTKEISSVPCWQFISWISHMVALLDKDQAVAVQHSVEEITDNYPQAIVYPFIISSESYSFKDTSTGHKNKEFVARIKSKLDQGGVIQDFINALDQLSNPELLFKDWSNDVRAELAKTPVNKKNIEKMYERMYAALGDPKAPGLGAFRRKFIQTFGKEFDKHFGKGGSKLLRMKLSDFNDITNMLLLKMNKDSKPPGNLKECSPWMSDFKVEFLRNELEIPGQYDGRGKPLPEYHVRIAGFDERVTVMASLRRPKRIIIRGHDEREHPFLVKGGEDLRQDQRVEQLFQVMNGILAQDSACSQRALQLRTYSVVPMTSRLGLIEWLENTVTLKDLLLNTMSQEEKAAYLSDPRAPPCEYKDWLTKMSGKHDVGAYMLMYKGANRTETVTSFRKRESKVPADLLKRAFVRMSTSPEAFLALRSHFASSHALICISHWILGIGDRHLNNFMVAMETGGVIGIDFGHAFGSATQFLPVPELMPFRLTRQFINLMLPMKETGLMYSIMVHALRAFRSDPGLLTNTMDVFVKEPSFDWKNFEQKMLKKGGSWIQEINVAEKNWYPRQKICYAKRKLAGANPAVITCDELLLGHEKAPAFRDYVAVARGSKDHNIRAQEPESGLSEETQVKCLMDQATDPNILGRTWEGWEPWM

Row | SMILES | Ratio (HeLa [1]) | Ratio (HeLa [2]) | IC50 [3]
1 | CN1CCN(CCOc2ccc(-c3cccc4c(=O)cc(N5CCOCC5)oc34)c3sc4ccccc4c23)CC1 | 3.1 | 5.1 | 7 nM
2 | CN(C)CCN(C)C(=O)COc1ccc(-c2cccc3c(=O)cc(N4CCOCC4)oc23)c2sc3ccccc3c12 | 1.4 | 2.1 | 53 nM
3 | O=C(CN1CCOCC1)Nc1ccc(-c2cccc3c(=O)cc(N4CCOCC4)oc23)c2sc3ccccc3c12 | 3.9 | 12.8 | 11 nM
4 | O=C(CCN1CCN(c2ncccn2)CC1)Nc1ccc(-c2cccc3c(=O)cc(N4CCOCC4)oc23)c2sc3ccccc3c12 | 1.6 | 7.1 | 18 nM
5 | CN1CCCC1CCNCC(=O)Nc1ccc(-c2cccc3c(=O)cc(N4CCOCC4)oc23)c2sc3ccccc3c12 (stereo not given) | 1.1 | 2.4 | 43 nM
6 | CN(C)CCN(C)CCC(=O)Nc1ccc(-c2cccc3c(=O)cc(N4CCOCC4)oc23)c2sc3ccccc3c12 | 1.2 | 5.1 | 78 nM
7 | CN(C)CCN(C)CC(=O)Nc1ccc(-c2cccc3c(=O)cc(N4CCOCC4)oc23)c2sc3ccccc3c12 | 1.1 | 5.7 | 57 nM
8 | O=C(CN1CCN(c2ccccn2)CC1)Nc1ccc(-c2cccc3c(=O)cc(N4CCOCC4)oc23)c2sc3ccccc3c12 | 1.8 | 9.9 | 7 nM
9 | CN(C)CCN1CCN(CCC(=O)Nc2ccc(-c3cccc4c(=O)cc(N5CCOCC5)oc34)c3sc4ccccc4c23)CC1 | 1.1 | 1.3 | 10 nM
10 | O=c1cc(N2CCOCC2)oc2c(-c3ccc(OCCNc4cccnc4)c4c3sc3ccccc34)cccc12 | 0.9 | 1 | 2 nM
11 | COCCNCCC(=O)Nc1ccc(-c2cccc3c(=O)cc(N4CCOCC4)oc23)c2sc3ccccc3c12 | 2.3 | 5.9 | 8 nM
12 | O=c1cc(N2CCOCC2)oc2c(-c3ccc(OCCNCCN4CCOCC4)c4c3sc3ccccc34)cccc12 | 1.4 | 10.1 | 7 nM
13 | C[C@@H]1CN(CCOc2ccc(-c3cccc4c(=O)cc(N5CCOCC5)oc34)c3sc4ccccc4c23)C[C@H](C)O1 | 1.1 | 3.2 | 10 nM
14 | O=C(CNCCN1CCCCC1)Nc1ccc(-c2cccc3c(=O)cc(N4CCOCC4)oc23)c2sc3ccccc3c12 | 1.3 | 9.6 | 61 nM
15 | CN1CCN(CCC(=O)Nc2ccc(-c3cccc4c(=O)cc(N5CCOCC5)oc34)c3sc4ccccc4c23)CC1 | 1 | 6.6 | 28 nM
16 | O=C(CCN1CCOCC1)Nc1ccc(-c2cccc3c(=O)cc(N4CCOCC4)oc23)c2sc3ccccc3c12 | 2 | 6.1 | 41 nM
17 | O=C(CNCC1CCCO1)Nc1ccc(-c2cccc3c(=O)cc(N4CCOCC4)oc23)c2sc3ccccc3c12 (stereo not given) | 1.7 | 7.7 | 14 nM
18 | COC(=O)[C@H](CO)NC(=O)COc1ccc(-c2cccc3c(=O)cc(N4CCOCC4)oc23)c2sc3ccccc3c12 | 1.5 | 6.1 | 6 nM
19 | O=C(CN1CCCCCC1)Nc1ccc(-c2cccc3c(=O)cc(N4CCOCC4)oc23)c2sc3ccccc3c12 | 1.3 | 3.9 | 51 nM
20 | CC(=O)N1CCN(CCC(=O)Nc2ccc(-c3cccc4c(=O)cc(N5CCOCC5)oc34)c3sc4ccccc4c23)CC1 | 0.9 | 1.4 | 23 nM

Row | SMILES | Ratio (HeLa [1]) | Ratio (HeLa [2]) | IC50 [3]
21 | NCC(=O)Nc1ccc(-c2cccc3c(=O)cc(N4CCOCC4)oc23)c2sc3ccccc3c12 | 2.5 | 9 | 12 nM
22 | CC(C)N1CCN(CC(=O)Nc2ccc(-c3cccc4c(=O)cc(N5CCOCC5)oc34)c3sc4ccccc4c23)CC1 | 1.7 | 12.9 | 9 nM
23 | O=C(CCN1CCCN(CCO)CC1)Nc1ccc(-c2cccc3c(=O)cc(N4CCOCC4)oc23)c2sc3ccccc3c12 | 1.2 | 1.1 | 42 nM
24 | CCN(CC)CC(=O)Nc1ccc(-c2cccc3c(=O)cc(N4CCOCC4)oc23)c2sc3ccccc3c12 | 1.2 | 3.7 | 84 nM
25 | CCN1CCCC1CNCC(=O)Nc1ccc(-c2cccc3c(=O)cc(N4CCOCC4)oc23)c2sc3ccccc3c12 (stereo not given) | 1.2 | 5.9 | 30 nM
26 | O=C(CNCCO)Nc1ccc(-c2cccc3c(=O)cc(N4CCOCC4)oc23)c2sc3ccccc3c12 | 1.6 | 6.2 | 8 nM
27 | CCN(CC(=O)Nc1ccc(-c2cccc3c(=O)cc(N4CCOCC4)oc23)c2sc3ccccc3c12)Cc1ccncc1 | 1.5 | 14.1 | 8 nM
28 | CN1CCCN(CC(=O)Nc2ccc(-c3cccc4c(=O)cc(N5CCOCC5)oc34)c3sc4ccccc4c23)CC1 | 1.7 | 7.6 | 55 nM
29 | CN1CCCC1CCNCCC(=O)Nc1ccc(-c2cccc3c(=O)cc(N4CCOCC4)oc23)c2sc3ccccc3c12 (stereo not given) | 1.3 | 1.2 | 13 nM
30 | COCCN1CCN(CCC(=O)Nc2ccc(-c3cccc4c(=O)cc(N5CCOCC5)oc34)c3sc4ccccc4c23)CC1 | 1.3 | 3.5 | 19 nM
31 | O=C(CNCCN1CCOCC1)Nc1ccc(-c2cccc3c(=O)cc(N4CCOCC4)oc23)c2sc3ccccc3c12 | 1.4 | 4.7 | 12 nM
32 | O=C(CN(CCO)CCO)Nc1ccc(-c2cccc3c(=O)cc(N4CCOCC4)oc23)c2sc3ccccc3c12 | 1.1 | 1.9 | 6 nM
33 | O=C(CCNCCO)Nc1ccc(-c2cccc3c(=O)cc(N4CCOCC4)oc23)c2sc3ccccc3c12 | 0.9 | 0.9 | 10 nM
34 | O=C(CCN(CCO)CCO)Nc1ccc(-c2cccc3c(=O)cc(N4CCOCC4)oc23)c2sc3ccccc3c12 | 1 | 0.8 | 26 nM
35 | O=C(CCNCC1CCCO1)Nc1ccc(-c2cccc3c(=O)cc(N4CCOCC4)oc23)c2sc3ccccc3c12 (stereo not given) | 2 | 4.7 | 7 nM
36 | CC(C)NCC(=O)CN1CCN(CC(=O)Nc2ccc(-c3cccc4c(=O)cc(N5CCOCC5)oc34)c3sc4ccccc4c23)CC1 | 2 | 8.8 | 6 nM
37 | CN(CCOc1ccc(-c2cccc3c(=O)cc(N4CCOCC4)oc23)c2sc3ccccc3c12)CC(N)=O | 1.4 | 7.7 | 3 nM
38 | O=C(CCN1CCCCC1)Nc1ccc(-c2cccc3c(=O)cc(N4CCOCC4)oc23)c2sc3ccccc3c12 | 1.9 | 5 | 37 nM
39 | O=C(CNCCCN1CCOCC1)Nc1ccc(-c2cccc3c(=O)cc(N4CCOCC4)oc23)c2sc3ccccc3c12 | 2 | 7.4 | 13 nM
40 | CN(C)CC(=O)Nc1ccc(-c2cccc3c(=O)cc(N4CCOCC4)oc23)c2sc3ccccc3c12 | 1 | 7.4 | 18 nM
